Source: PubChem
NPY Y1 blocker: blocks the human neuropeptide Y Y1 receptor; HEK293-CNG Y1 cells, membrane potential fluorescence; NPY at EC95, then isoproterenol; 200,000 compounds, 1% hits; AID 1040; inhibition, % at 3.6 µM; P25929;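 active means inhibition above the campaign mean inhibition of all tested compounds plus 3 SD, cut at about 20% in these data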
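Material: HEK293 cells co-expressing NPY Y1 receptor and cyclic-nucleotide gated channel. Timing: compound incubation 1 h at room temperature, readout 45 min post-stimulation. Signal: fluorescence, membrane potential probe.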
NPY Y2 blocker: NPY-Y2 (human) receptor antagonism | NPY-Y2 expressing cells, antagonist mode | inhibition, % at 2.7 µM | 140,000 compounds, 0.99% hits | AID 793; in the data active means inhibition above about 17%
Target sequence (P49146 whole entry, looked up): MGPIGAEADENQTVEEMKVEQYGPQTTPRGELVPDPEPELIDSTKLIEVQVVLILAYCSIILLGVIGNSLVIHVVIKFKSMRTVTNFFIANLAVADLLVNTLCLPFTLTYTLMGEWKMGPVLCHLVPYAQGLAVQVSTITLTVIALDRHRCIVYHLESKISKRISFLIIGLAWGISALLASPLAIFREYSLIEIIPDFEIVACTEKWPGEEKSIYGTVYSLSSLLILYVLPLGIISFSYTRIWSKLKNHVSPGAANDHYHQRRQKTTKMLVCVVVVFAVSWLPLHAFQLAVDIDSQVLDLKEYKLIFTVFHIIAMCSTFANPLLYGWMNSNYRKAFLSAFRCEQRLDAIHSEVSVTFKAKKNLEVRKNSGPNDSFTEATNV
Insulin prom inh: TRM-6 insulin promoter activity inhibition; TRM-6 cells, insulin promoter-eGFP reporter, imaging; reporter expression induced with tamoxifen; inhibition, % at 2 µM; 130,000 compounds, 0.9% hits;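 active means inhibition above the mean plus 3 SD, with well images judged a real hit on visual review, cut at about 60% in these data, passing the limit was not always enough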
NPY1 pot ag: potentiators or agonists of human neuropeptide Y receptor Y1; 220,000 compounds, 0.37% hits; NPY-Y1 expressing cells, potentiator/agonist activation; AID 1304; P25929; activation, % at 3.6 µM; in the data active means activation above about 33%, passing the limit was not always enough;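 further: cells stimulated with NPY at EC10 then isoproterenol at EC100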
Ins promoter up: MIN6 insulin promoter up-regulation; AID 1625; MIN6 insulin promoter-GFP reporter, high-content imaging; active compounds read high; z-score at 5 µM; 190,000 compounds, 0.3% hits;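 active means z-score above 3 at 5 µM with at least 500 cells counted in the well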
NPY-Y2 PAM-ag: potentiators or agonists of human neuropeptide Y receptor Y2 | P49146 | activation, % at 3.6 µM | cells expressing NPY-Y2, potentiator/agonist read-out | 220,000 compounds, 0.45% hits | AID 1359; in the data active means activation above about 27%;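 further: cells stimulated with NPY near EC25 plus isoproterenol at EC100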
NPY-Y2 confirm: confirmation of human NPY-Y2 receptor potentiators or agonists; shares compounds with NPY-Y2 PAM-ag; cell-based NPY-Y2 potentiator/agonist assay; activation, % at 3.6 µM; 450 compounds, 20% hits; AID 1539; in the data active means activation above about 33%
NPY-Y1 counter: NPY-Y1 potentiation or agonism as NPY-Y2 counter-screen | AID 1651 | Y1 HEK293-CNG cells, membrane potential fluorescence | shares compounds with NPY-Y2 PAM-ag | activation, % at 3.6 µM | 450 compounds, 20% hits; in the data active means activation above about 45%;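 further: cells stimulated with submaximal NPY then isoproterenol with phosphodiesterase inhibitor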
NPY-Y1 ag 2: activates human NPY-Y1, counter-screen for NPY-Y2 potentiators | shares compounds with NPY-Y2 PAM-ag | HEK293 Y1-CNGC, membrane potential fluorescence, agonism | activation, % at 3.6 µM | 450 compounds, 37% hits | AID 1702;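 active means activation above the mean of DMSO-only control wells plus 3 SD, cut at about 18% in these data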;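 further: cells stimulated with 1 µM isoproterenol plus the PDE inhibitor Ro 20-1724; Y1 agonists lower the membrane potential dye signal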
CNGC inh: cyclic nucleotide gated channel inhibition as counter-screen. 450 compounds, 32% hits. HEK293-CNG parental, isoproterenol cAMP, membrane potential fluorescence. AID 1703. shares compounds with NPY-Y2 PAM-ag. inhibition, % at 3.6 µM;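 active means inhibition above the control-well mean plus 3 SD of those wells, cut at about 22% in these data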
Y2 agonist ctr: NPY-Y2 agonism, counter-screen for Y2 potentiators; 450 compounds, 56% hits; activation, % at 3.6 µM; HEK293 Y2/CNGC cells, membrane potential fluorescence, agonist mode; shares compounds with NPY-Y2 PAM-ag; AID 1710;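 active means activation above the mean of solvent-only control wells plus 3 SD, cut at about 10% in these data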;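 further: cells stimulated by isoproterenol with no NPY added so direct agonism is tested; agonism lowers probe fluorescence through less cAMP and CNG channel opening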
A number is an active result; – = inactive; · = not tested or not shown. Compounds with a hit are over-represented: about 2.5% of the library has one in this group of screens.

SMILES	NPY Y1 blocker	NPY Y2 blocker	Insulin prom inh	NPY1 pot ag	Ins promoter up	NPY-Y2 PAM-ag	NPY-Y2 confirm	NPY-Y1 counter	NPY-Y1 ag 2	CNGC inh	Y2 agonist ctr
N#C/C(=N\Nc1cccc(C(F)(F)F)c1)C(=O)c1ccsc1	·	·	·	–	·	51	–	–	–	–	–
CN(C)/C=C/C(=O)c1ncc(C(F)(F)F)cc1Cl	–	·	–	–	–	28	–	–	–	–	–
CCCOP(=O)(OCCC)C(Nc1ccc(C(C)C)cc1)c1ccc([N+](=O)[O-])cc1 (configuration not stated)	–	–	–	–	–	35	–	–	–	–	–
NC(=O)c1ccc(N2CCN(S(=O)(=O)c3ccccc3)CC2)c([N+](=O)[O-])c1	–	·	–	–	–	31	–	–	–	–	–
CC(=O)N1CC(=O)N=C1SCC(=O)Nc1nc(C)c(-c2ccccc2)s1	–	·	·	–	–	37	–	–	41	40	28
COc1ccc(N2CCN(CC(O)COc3ccccc3[N+](=O)[O-])CC2)cc1 (configuration not stated)	–	–	–	–	–	37	–	–	49	–	34
C/C(=N\NC(=O)c1ccccc1[N+](=O)[O-])c1ccc(Br)s1	–	·	·	–	–	–	·	·	·	·	·
CCCOc1ccc(/C=N/NC(=O)c2ccc(Cn3cc([N+](=O)[O-])cn3)o2)cc1	–	–	–	–	–	41	–	–	–	–	–
COc1cccc(NC(=O)C2CC(=O)N/C(=N/NC(=O)c3ccc(C)cc3)S2)c1 (configuration not stated)	·	·	·	–	–	–	·	·	·	·	·
OC(CNc1ccccc1)COc1ccc(OCC(O)CNc2ccccc2)cc1 (configuration not stated)	–	–	–	–	–	37	43	57	44	44	47
CCOC(=O)c1c(C)n(C)c2ccc(O)c(CN3CCC(C)CC3)c12	–	–	–	–	–	–	·	·	·	·	·
CC(=O)CCn1c(=O)n(CCC(C)=O)c(=O)n(CCC(C)=O)c1=O	–	–	–	–	–	–	·	·	·	·	·
Cc1ccc(NS(=O)(=O)c2cc([N+](=O)[O-])ccc2NNC(=S)Nc2cccc(Cl)c2)c(C)c1	–	–	–	–	–	31	76	97	79	62	75
COc1ccc(CN(C2CCCCC2C)S(=O)(=O)c2ccc(S(=O)(=O)N(C)C)cc2)cc1OC (configuration not stated)	–	–	–	–	–	–	·	·	·	·	·
[O-]/[N+](=C\c1ccncc1)c1ccc(Br)cc1	–	–	–	–	–	57	–	–	20	–	–
CCOc1ccc(/C=N/NC(=O)Cn2ccnc2C)cc1	·	·	·	–	–	–	·	·	·	·	·
Clc1ccc2[nH]c3c(c2c1)CCc1cn[nH]c1-3	–	–	–	–	–	46	34	45	34	35	25
c1cncc(CSc2ccc(-c3ccc4c(c3)OCO4)nn2)c1	–	·	–	–	·	–	·	·	·	·	·
Cn1c(=O)c2c(nc(NCc3ccccc3)n2CCCc2ccccc2)n(C)c1=O	–	–	–	–	–	–	·	·	·	·	·
CC(C)NC(=O)Cn1nnc(-c2cccc(NC(=O)c3ccccc3F)c2)n1	–	–	·	–	–	–	·	·	·	·	·
Cc1ccc(S(=O)(=O)N2CCN(CC(=O)NC(=O)NCc3ccco3)CC2)cc1C	·	·	·	–	–	–	·	·	·	·	·
COc1ccc2c(c1)c(C(O)CN1CCN(Cc3ccc4c(c3)OCO4)CC1)c(C)n2C (configuration not stated)	–	–	–	–	–	–	·	·	·	·	·
C/C=C/C(=O)N1c2ccc(C)cc2C(C)=CC1(C)C	·	·	·	–	–	97	–	–	–	–	–
COc1cc(NC(=O)c2cnn3c(C(F)F)cc(C4CC4)nc23)c(OC)cc1Cl	–	·	·	–	–	–	·	·	·	·	·
C/C(=N\O)C(=O)OC1CC(C)CCC1C(C)C (configuration not stated)	–	–	·	–	–	–	·	·	·	·	·
SMILES	NPY Y1 blocker	NPY Y2 blocker	Insulin prom inh	NPY1 pot ag	Ins promoter up	NPY-Y2 PAM-ag	NPY-Y2 confirm	NPY-Y1 counter	NPY-Y1 ag 2	CNGC inh	Y2 agonist ctr
CC(C)(C)n1cc(S(=O)(=O)c2ccccc2)[nH]c1=O	–	·	·	–	–	41	–	–	–	–	–
S=C(Nc1ccc(Cc2ccncc2)cc1)Nc1cccc(Cl)c1	–	·	·	–	–	–	·	·	·	·	·
CCOc1ccc(CNCCNC(=O)c2nonc2N)cc1	–	·	–	–	–	–	·	·	·	·	·
Cc1ccc(NC(=O)c2cc(S(=O)(=O)Nc3ccc(C)cc3)cs2)cc1	–	–	–	–	·	43	37	47	35	42	21
C/C(=N\NC(=O)c1nn(C)cc1Br)c1cccc(NC(=O)C2CCCC2)c1	–	–	·	–	–	–	·	·	·	·	·
CCOC(=O)C(=CNc1cc(C)nn1-c1ccc(C)cc1)C(=O)OCC	–	–	–	–	·	36.2	–	–	–	–	–
C=CCc1ccccc1OCC(O)CN1CCN(c2ccc(C)cc2)CC1 (configuration not stated)	–	–	·	–	–	44	–	–	55	–	47
O=C(NCc1ccco1)C(c1ccc(F)cc1)N(C(=O)Cc1cccs1)c1cccnc1 (configuration not stated)	–	·	–	–	·	–	·	·	·	·	·
O=S(=O)(Nc1ncn[nH]1)c1ccc2ccccc2c1	–	–	–	–	–	–	·	·	·	·	·
CC1Cc2ccccc2N1C(=O)CSc1nnc2n1C(C)(C)Cc1ccccc1-2 (configuration not stated)	–	–	–	–	–	–	·	·	·	·	·
CSc1ccccc1C(=O)C1CCCN(Cc2cnn(-c3ccccc3)c2)C1 (configuration not stated)	–	·	·	–	–	–	·	·	·	·	·
Cc1ccc(C(=O)C(OC(=O)COc2ccccc2C)c2ccccc2)cc1 (configuration not stated)	–	–	–	–	–	–	·	·	·	·	·
COc1cccc(C2=Nn3c(nnc3-c3ccccc3O)SC2)c1	–	–	–	–	–	–	·	·	·	·	·
COc1ccc(NC(=O)CSc2nnc(CNC(=O)COc3ccc(Cl)cc3)o2)cc1	–	·	·	–	·	–	·	·	·	·	·
Cc1nc2ccccc2nc1N1CCCCC1	–	–	·	–	–	–	·	·	·	·	·
Nc1nc(Nc2ccc(Cl)cc2)nc2ccccc12	–	–	–	–	·	51.1	55.5	65.0	41.3	50.4	42.4
COC(=O)c1sccc1NC(=O)CC1C(=O)NCCN1C(=O)Nc1ccc(C(F)(F)F)cc1 (configuration not stated)	·	·	·	–	–	–	·	·	·	·	·
CCOC(=O)c1c(C2CC2)csc1NC(=O)COC(=O)c1cnc(Cl)c(Cl)c1	–	–	·	–	–	60	–	–	–	–	–
CC(C)Sc1nc(C(F)(F)F)cc(=O)n1-c1ccccc1	–	–	–	–	·	–	·	·	·	·	·
